In ChEMBL document CHEMBL2163238, “Design, synthesis, and biological evaluation of N-alkylated deoxynojirimycin (DNJ) derivatives for the treatment of dengue virus infection” (J Med Chem, 2012):
≈ marks a conversion by molar mass, not a printed value. Calls of active or inactive are those of the source. No cut-off for these calls is given here.

Key:
dengue virus type 2 = test: Antiviral activity against 0.01 MOI DENV-2 NGC infected in BHK cells assessed as reduction in viral titer after 48 hrs; format: functional, organism-based
Procedure, shortened: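 BHK cells infected with DENV-2 New Guinea C at MOI 0.01 for 1 h. Inoculum removed, then compounds at 0.1–100 μM for 48 h at 37 °C. Supernatants titrated on Vero monolayers as 10-fold dilutions under 0.5% methylcellulose for 3–5 days. Foci detected by 4G2 immunostaining or crystal violet plaques. EC50 from dose–response curves, mean of 3 independent experiments.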

Cytochrome P450 3A4 = Cytochrome P450 3A4 (Homo sapiens, UniProt P08684); test: (§1) Inhibition of human CYP3A4 using testosterone as substrate at 10 uM; format: ADME; conditions: 10 µM
Procedure, shortened: (§2)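 Inhibition of CYP isoforms with compound at 10 μM, reported as % inhibition. CYP3A4 run with midazolam or testosterone as substrate.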

CYP3A4 [1] = biological target: T1, CYP3A4 (Homo sapiens, UniProt P08684); test: Inhibition of human CYP3A4 using midazolam as substrate at 10 uM; format: ADME; conditions: probe midazolam; procedure, shortened: as §2
[2] = Plasma protein binding in rat plasma; format: ADME, cell-free; conditions: read-out: PPB (converted)
Procedure, shortened: (§3)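 Binding of compound to human, rat or mouse plasma protein, reported as % bound.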

[3] = Cytotoxicity against human Huh7.5 cells assessed as cell viability by DRAQ5 and Sapphire 700 staining; conditions: huh-7
Dengue virus = test: Antiviral activity against 0.01 MOI DENV infected in human Huh7.5 cells assessed as reduction in viral […] protein level at 0.1 to 100 uM after 2 days by Western blotting; format: functional, organism-based; conditions: Huh-7
[4] = Metabolic stability in rat liver microsomes at 60 mins; format: ADME, Microsome; conditions: read-out: Stability
[5] = Aqueous solubility in PBS at pH 4; format: physicochemical; conditions: buffer
[6] = Cytotoxicity against MDBK cells assessed as cell viability by MTT assay; format: cell-based, Bos taurus; conditions: cattle
CYP2C19 = CYP2C19 (Homo sapiens, UniProt P33261); test: Inhibition of human CYP2C19 at 10 uM; format: ADME; procedure, shortened: as §2
[7] = Metabolic stability in mouse liver microsomes at 60 mins; format: ADME, Microsome; conditions: read-out: Stability
CYP2D6 = CYP2D6 (Homo sapiens, UniProt P10635); test: Inhibition of human CYP2D6 at 10 uM; format: ADME
Procedure, shortened: (§4)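 Inhibition of CYP isoforms by compounds tested at 10 μM, given as percent inhibition; contract in vitro ADME panel.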

CYP2C9 = CYP2C9 (Homo sapiens, UniProt P11712); test: Inhibition of human CYP2C9 at 10 uM; format: ADME; procedure, shortened: as §4
[8] = Aqueous solubility in PBS at pH 7.4; format: physicochemical; conditions: buffer
[9] = Plasma protein binding in mouse plasma; format: ADME, cell-free; conditions: read-out: PPB (converted); procedure, shortened: as §3
CYP1A2 = biological target: T2, CYP1A2 (Homo sapiens, UniProt P05177); test: Inhibition of human CYP1A2 at 10 uM; format: ADME; procedure, shortened: as §2
T2 sequence (P05177 whole entry): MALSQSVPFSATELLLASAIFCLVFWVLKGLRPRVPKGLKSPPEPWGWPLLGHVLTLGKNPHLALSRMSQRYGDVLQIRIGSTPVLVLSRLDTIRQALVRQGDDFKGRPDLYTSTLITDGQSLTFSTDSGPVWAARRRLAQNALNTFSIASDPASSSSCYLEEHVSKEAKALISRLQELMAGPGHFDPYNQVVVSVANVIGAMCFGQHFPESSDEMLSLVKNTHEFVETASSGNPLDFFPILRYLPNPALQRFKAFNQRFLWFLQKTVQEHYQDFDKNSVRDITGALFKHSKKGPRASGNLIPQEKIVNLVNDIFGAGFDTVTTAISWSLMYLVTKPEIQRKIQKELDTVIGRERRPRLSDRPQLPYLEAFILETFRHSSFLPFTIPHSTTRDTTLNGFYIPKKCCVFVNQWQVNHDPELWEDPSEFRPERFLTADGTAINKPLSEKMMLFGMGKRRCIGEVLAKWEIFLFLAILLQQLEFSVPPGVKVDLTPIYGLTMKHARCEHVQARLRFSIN

[10] = Cytotoxicity against BHK cells assessed as cell viability by MTT assay; format: cell-based, Mesocricetus auratus; conditions: hamster
[11] = Antiviral activity against 1 MOI BVDV NADL infected in MDBK cells assessed as reduction in viral titer after 22 hrs; format: functional, cell-based, Bovine viral diarrhea virus 1-NADL; conditions: Bovine viral diarrhea virus isolates and strains, MDBK, 22 h
Procedure, shortened: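 MDBK cells (2×10^5) infected 24 h after seeding with BVDV NADL at MOI 1, with 1 h adsorption at 37 °C. Washed, then compounds at 0.1–100 μM. Media harvested 22 h post-infection and plaque-titrated on MDBK under 1% methylcellulose for 3 days. Plaques counted directly or after neutral red staining. EC50 from dose–response curves, mean of 3 independent experiments.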

[12] = Metabolic stability in human liver microsomes at 60 mins; format: ADME, Microsome; conditions: read-out: Stability
[13] = Plasma protein binding in human plasma; format: ADME, cell-free; conditions: read-out: PPB (converted); procedure, shortened: as §3
CYP3A4 [14] = biological target: T1, CYP3A4; test: as §1; format: ADME; conditions: probe testosterone; procedure, shortened: as §2
MDBK = test: Competitive inhibition of endoplasmic reticulum-resident alpha-glucosidase in MDBK cells infected with 1 MOI BVDV assessed as decrease in viral E2 protein mobility at 0.8 to 100 uM after 24 hrs by Western blotting; format: cell-based; conditions: Bos taurus
Procedure, shortened: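 MDBK cells infected with BVDV at MOI 1 for 1 h, then compounds at 0.8, 4.0, 20 and 100 μM. Cells lysed in Laemmli buffer, run on 12% polyacrylamide gel and transferred to nitrocellulose. BVDV E2 mobility probed with monoclonal WB166 and β-actin detected in parallel. IR-dye secondary antibody, Odyssey imaging.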

[15] = Oral bioavailability in Sprague-Dawley rat at 25 mg/kg; format: ADME, organism-based; conditions: in vivo
[16] = Selectivity index, ratio of CC50 for BHK cells to EC50 for DENV-2 NGC infected in BHK cells
Procedure, shortened: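 BHK cells infected with DENV-2 New Guinea C at MOI 0.01 for 1 h, then compounds at 0.1–100 μM for 48 h at 37 °C. Supernatant titrated on Vero cells under 0.5% methylcellulose, 3–5 days; foci by 4G2 immunostaining or crystal violet plaques. EC50 from yield curves; MTT CC50 in uninfected BHK; SI = CC50/EC50.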

[17] = Selectivity index, ratio of CC50 for MDBK cells to EC50 for BVDV NADL infected in MDBK cells
Procedure, shortened: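 MDBK cells infected with BVDV NADL at MOI 1, 1 h at 37 °C, washed, then compounds at 0.1–100 μM. Media harvested at 22 h, plaque-titrated on MDBK under 1% methylcellulose for 3 days, neutral red or direct count. EC50 from yield curves; MTT CC50 in uninfected MDBK; SI = CC50/EC50.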

Chain of CYP2C9 (P11712 whole entry): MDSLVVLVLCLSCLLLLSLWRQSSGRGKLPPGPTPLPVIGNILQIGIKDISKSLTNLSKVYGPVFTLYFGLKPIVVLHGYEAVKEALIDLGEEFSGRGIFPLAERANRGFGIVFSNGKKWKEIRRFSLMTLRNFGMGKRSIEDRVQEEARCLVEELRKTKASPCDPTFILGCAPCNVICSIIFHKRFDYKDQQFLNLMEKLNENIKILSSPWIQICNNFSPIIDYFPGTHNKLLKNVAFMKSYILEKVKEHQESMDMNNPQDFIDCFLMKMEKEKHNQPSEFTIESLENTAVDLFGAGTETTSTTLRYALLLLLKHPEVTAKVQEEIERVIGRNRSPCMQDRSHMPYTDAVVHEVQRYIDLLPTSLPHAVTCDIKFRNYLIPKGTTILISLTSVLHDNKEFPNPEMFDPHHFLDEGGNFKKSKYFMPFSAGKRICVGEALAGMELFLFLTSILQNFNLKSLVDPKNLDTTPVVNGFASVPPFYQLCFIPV
Chain of CYP2D6 (P10635 whole entry, canonical isoform): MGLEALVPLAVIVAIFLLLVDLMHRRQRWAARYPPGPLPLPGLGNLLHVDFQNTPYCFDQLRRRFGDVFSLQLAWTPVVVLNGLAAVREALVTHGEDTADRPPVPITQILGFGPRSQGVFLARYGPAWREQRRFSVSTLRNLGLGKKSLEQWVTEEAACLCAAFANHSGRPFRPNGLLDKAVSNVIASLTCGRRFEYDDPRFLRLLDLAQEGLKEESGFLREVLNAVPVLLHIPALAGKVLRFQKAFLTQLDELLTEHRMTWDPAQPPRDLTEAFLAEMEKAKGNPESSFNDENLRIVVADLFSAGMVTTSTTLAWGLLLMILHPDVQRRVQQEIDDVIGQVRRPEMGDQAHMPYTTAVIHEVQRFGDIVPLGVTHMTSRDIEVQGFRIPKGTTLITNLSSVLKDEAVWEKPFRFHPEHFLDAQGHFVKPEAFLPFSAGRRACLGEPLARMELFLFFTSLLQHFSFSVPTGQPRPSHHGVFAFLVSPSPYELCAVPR
T1 sequence (P08684 whole entry): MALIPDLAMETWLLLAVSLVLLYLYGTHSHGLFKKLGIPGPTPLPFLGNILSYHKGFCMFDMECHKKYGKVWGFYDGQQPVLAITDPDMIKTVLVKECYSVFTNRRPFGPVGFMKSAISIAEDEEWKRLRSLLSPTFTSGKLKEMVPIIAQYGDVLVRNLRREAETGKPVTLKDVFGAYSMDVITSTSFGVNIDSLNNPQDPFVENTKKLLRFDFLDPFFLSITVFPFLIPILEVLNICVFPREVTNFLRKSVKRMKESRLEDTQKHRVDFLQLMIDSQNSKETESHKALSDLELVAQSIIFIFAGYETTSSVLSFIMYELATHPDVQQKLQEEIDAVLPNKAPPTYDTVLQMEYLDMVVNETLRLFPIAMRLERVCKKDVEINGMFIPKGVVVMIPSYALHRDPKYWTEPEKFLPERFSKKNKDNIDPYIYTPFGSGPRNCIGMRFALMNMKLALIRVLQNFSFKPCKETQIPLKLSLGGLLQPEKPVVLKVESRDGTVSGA
Chain of Cytochrome P450 3A4 (P08684 whole entry, canonical isoform): as the sequence (P08684 whole entry) above
Chain of CYP2C19 (P33261 whole entry): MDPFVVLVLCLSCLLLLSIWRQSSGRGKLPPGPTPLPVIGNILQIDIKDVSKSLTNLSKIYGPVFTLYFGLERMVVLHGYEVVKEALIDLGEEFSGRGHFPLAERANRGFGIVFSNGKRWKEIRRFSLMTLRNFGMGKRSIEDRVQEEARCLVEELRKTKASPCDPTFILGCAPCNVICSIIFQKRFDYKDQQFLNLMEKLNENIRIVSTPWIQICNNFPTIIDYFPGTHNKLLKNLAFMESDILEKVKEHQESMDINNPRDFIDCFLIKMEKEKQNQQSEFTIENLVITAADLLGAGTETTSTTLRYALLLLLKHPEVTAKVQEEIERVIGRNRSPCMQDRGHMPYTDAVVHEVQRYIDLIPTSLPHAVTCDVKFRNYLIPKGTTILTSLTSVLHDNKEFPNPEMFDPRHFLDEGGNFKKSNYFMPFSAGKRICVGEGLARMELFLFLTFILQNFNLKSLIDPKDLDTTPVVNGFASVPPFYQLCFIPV

SMILES | Activity (dengue virus type 2) | EC50 (dengue virus type 2) [nM] | inhibition (INH) (Cytochrome P450 3A4) [%] | inhibition at 10 µM (CYP3A4 [1]) [%] | fraction unbound [2] | Activity [3] | remaining at 1 h [4] [%] | solubility [5] [µM] | CC50 [6] [µM] | inhibition at 10 µM (CYP2C19) [%] | remaining at 1 h [7] [%] | inhibition at 10 µM (CYP2D6) [%] | inhibition at 10 µM (CYP2C9) [%] | solubility [8] [µM] | fraction unbound [9] | inhibition at 10 µM (CYP1A2) [%] | CC50 [10] [µM] | EC50 [11] [nM] | remaining at 1 h [12] [%] | fraction unbound [13] | further results
OC[C@@H]1[C@@H](O)[C@H](O)[C@@H](O)CN1CCCCCCOC1CCCCCC1 | Dose-dependent effect | 500 | 3.1 | 21.2 | 0.35 | Non-toxic | 90 | 286 (≈ 103 µg/mL) | > 500 | -4.9 | 92 | 2.5 | 5 | 295 (≈ 106 µg/mL) | 0.15 | 9 | > 500 | 1400 | 89 | 0.29 | Activity (Dengue virus): Active
OC[C@@H]1[C@@H](O)[C@H](O)[C@@H](O)CN1CCCCCCOCc1ccccc1 | Dose-dependent effect | 400 | 3.3 | 6.6 | 0.51 | Non-toxic | 91 | 282 (≈ 99.7 µg/mL) | > 500 | 14.2 | 97 | 9.1 | 10.7 | 288 (≈ 102 µg/mL) | 0.47 | 17.3 | > 500 | 1500 | 104 | 0.48 | Activity (Dengue virus): Active
Cc1cccc(OCCCCCCN2C[C@H](O)[C@@H](O)[C@H](O)[C@H]2CO)c1 |  | 600 | 2.3 | 28.7 | 0.21 |  | 81 | 279 (≈ 98.6 µg/mL) | > 500 | 3.9 | […] | 12.8 | 8.9 | 286 (≈ 101 µg/mL) | 0.17 | 21.4 | > 500 | 600 | 87 | 0.2 | 
CCCC(CCC)OCCCCCCN1C[C@H](O)[C@@H](O)[C@H](O)[C@H]1CO |  | 300 | 4.2 | 2.5 | 0.23 |  | 80 | 290 (≈ 105 µg/mL) | > 500 | -1.1 | 77 | 9.1 | 43.5 | 302 (≈ 109 µg/mL) | 0.17 | 2 | 425 | 600 | 73 | 0.09 | 
CCCOc1cccc(CCCN2C[C@H](O)[C@@H](O)[C@H](O)[C@H]2CO)c1 | Dose-dependent effect | 300 |  | 8.6 | 0.43 | Non-toxic | 97 | 281 (≈ 95.4 µg/mL) | > 500 | 2.8 | 87 | 11 | 10.5 | 288 (≈ 97.8 µg/mL) | 0.4 | 15.9 | > 500 | 1200 | 99 | 0.32 | inhibition at 10 µM (CYP3A4 [14]): 0.7%; Activity (Dengue virus): Active; inhibition (MDBK): Active
CCC(O)(CC)CCCCCCN1C[C@H](O)[C@@H](O)[C@H](O)[C@H]1CO | Dose-dependent effect | 6500 |  | 21 | 0.7 | Non-toxic | 98 | 315 (≈ 105 µg/mL) | > 500 | 37 | 104 | 1.2 | 9.6 | 315 (≈ 105 µg/mL) | 0.6 | 7.9 | > 500 | 6200 | 99 | 0.67 | inhibition at 10 µM (CYP3A4 [14]): 20.5%; bioavailability [15]: 56%; Activity (Dengue virus): Active; inhibition (MDBK): Active
OC[C@@H]1[C@@H](O)[C@H](O)[C@@H](O)CN1CCCCCCOC1CCCCC1 |  | 1600 |  |  |  |  |  |  | 480 |  |  |  |  |  |  |  | > 500 | 400 |  |  | Ratio CC50/EC50 [16]: >312; inhibition (MDBK): Active; Ratio CC50/EC50 [17]: 1200
OC[C@@H]1[C@@H](O)[C@H](O)[C@@H](O)CN1CCCCCCOc1cccc(F)c1 | Dose-dependent effect | 400 |  | -2.3 | 0.29 | Non-toxic | […] | 271 (≈ 96.9 µg/mL) | > 500 | 0.7 | 104 | 10.3 | 6.2 | 283 (≈ 101 µg/mL) | 0.21 | 0.2 | > 500 | 500 | 87 | 0.22 | inhibition at 10 µM (CYP3A4 [14]): -2.3%; Activity (Dengue virus): Active
OC[C@@H]1[C@@H](O)[C@H](O)[C@@H](O)CN1CCCCCCOc1cccc(C(F)(F)F)c1 |  | 400 | 3.2 | -18.5 | 0.1 |  | 81 | 281 (≈ 114 µg/mL) | > 500 | -2.5 | 92 | 3.4 | 37.6 | 278 (≈ 113 µg/mL) | 0.08 | 0.2 | 400 | 1500 | 94 | 0.07 | 
COc1ccccc1OCCCCCCN1C[C@H](O)[C@@H](O)[C@H](O)[C@H]1CO |  | 800 |  | 12.1 | 0.3 |  | 98 | 286 (≈ 106 µg/mL) | > 500 | -4.4 | 92 | 8.7 | 11.7 | 293 (≈ 108 µg/mL) | 0.31 | -1.6 | > 500 | 1000 | 99 | 0.35 | inhibition at 10 µM (CYP3A4 [14]): -2.4%
